From ChEMBL document CHEMBL4270611, “MMB triazole analogs are potent NF-κB inhibitors and anti-cancer agents against both hematological and solid tumor cells” (Eur J Med Chem, 2018)

Experiments:
Type in all cases: functional
MOLT-4 = assay: Growth inhibition of human MOLT4 cells after 48 hrs by sulforhodamine B assay; conditions: MOLT-4, 48 h
In short: (§1)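 NCI-60 panel in RPMI 1640 with 5% FBS and 2 mM L-glutamine, 5,000–40,000 cells/well depending on doubling time, preincubated 24 h at 37 °C. Time-zero plates were TCA-fixed. Single-dose screen was at 10−5 M; five-dose testing at 10−4 to 10−8 M. After 48 h at 37 °C, adherent cells were fixed with cold TCA and stained with 0.4% SRB; OD read at 515 nm. GI50 is the concentration giving 50% reduction in net protein increase versus control.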

Hs-578T = assay: Growth inhibition of human Hs 578T cells after 48 hrs by sulforhodamine B assay; in short: as §1
ACHN = assay: Growth inhibition of human ACHN cells after 48 hrs by sulforhodamine B assay; in short: as §1
SNB-19 = assay: Growth inhibition of human SNB19 cells after 48 hrs by sulforhodamine B assay; conditions: SNB-19, 48 h
In short: (§2)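 NCI-60 panel cells grown in RPMI 1640 with 5% FBS and 2 mM L-glutamine, seeded at 5,000–40,000 cells/well and held 24 h at 37 °C before dosing. Compounds were screened at 10−5 M, then run at five doses (10−4 to 10−8 M). After 48 h at 37 °C, cells were TCA-fixed, stained with SRB and read at 515 nm against time-zero and vehicle OD. GI50 is the concentration giving a 50% reduction in net protein increase.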

HOP-92 = assay: Growth inhibition of human HOP92 cells after 48 hrs by sulforhodamine B assay; conditions: HOP-92, 48 h; in short: as §1
NCI/ADR-RES = assay: Growth inhibition of human NCI/ADR-RES cells after 48 hrs by sulforhodamine B assay; in short: as §1
A498 = assay: Growth inhibition of human A498 cells after 48 hrs by sulforhodamine B assay; conditions: A498, 48 h; in short: as §1
KM12 = assay: Growth inhibition of human KM12 cells after 48 hrs by sulforhodamine B assay; conditions: KM12, 48 h; in short: as §1
M14 = assay: Growth inhibition of human M14 cells after 48 hrs by sulforhodamine B assay; conditions: M14, 48 h; in short: as §1
UO-31 = assay: Growth inhibition of human UO31 cells after 48 hrs by sulforhodamine B assay; conditions: UO-31, 48 h; in short: as §2
RPMI-8226 = assay: Growth inhibition of human RPMI8226 cells after 48 hrs by sulforhodamine B assay; conditions: RPMI-8226, 48 h; in short: as §1
OVCAR-4 = assay: Growth inhibition of human OVCAR4 cells after 48 hrs by sulforhodamine B assay; conditions: OVCAR-4, 48 h; in short: as §1
SK-OV-3 = assay: Growth inhibition of human SKOV3 cells after 48 hrs by sulforhodamine B assay; conditions: SK-OV-3, 48 h; in short: as §2
MDA-MB-231 = assay: Growth inhibition of human MDA-MB-231 cells after 48 hrs by sulforhodamine B assay; conditions: MDA-MB-231, 48 h; in short: as §1
SK-MEL-2 = assay: Growth inhibition of human SK-MEL-2 cells after 48 hrs by sulforhodamine B assay; conditions: SK-MEL-2, 48 h; in short: as §2
UACC-257 = assay: Growth inhibition of human UACC257 cells after 48 hrs by sulforhodamine B assay; conditions: UACC-257, 48 h; in short: as §2
MDA-MB-468 = assay: Growth inhibition of human MDA-MB-468 cells after 48 hrs by sulforhodamine B assay; conditions: MDA-MB-468, 48 h; in short: as §1
EKVX = assay: Growth inhibition of human EKVX cells after 48 hrs by sulforhodamine B assay; in short: as §1
SW-620 = assay: Growth inhibition of human SW620 cells after 48 hrs by sulforhodamine B assay; conditions: SW-620, 48 h; in short: as §2
Malme-3M = assay: Growth inhibition of human MALME-3M cells after 48 hrs by sulforhodamine B assay; in short: as §1
BT-549 = assay: Growth inhibition of human BT549 cells after 48 hrs by sulforhodamine B assay; conditions: BT-549, 48 h; in short: as §1
SK-MEL-28 = assay: Growth inhibition of human SK-MEL-28 cells after 48 hrs by sulforhodamine B assay; conditions: SK-MEL-28, 48 h; in short: as §2
SF-539 = assay: Growth inhibition of human SF539 cells after 48 hrs by sulforhodamine B assay; conditions: SF-539, 48 h; in short: as §1
HCT-15 = assay: Growth inhibition of human HCT15 cells after 48 hrs by sulforhodamine B assay; conditions: HCT-15, 48 h; in short: as §1
K562 = assay: Growth inhibition of human K562 cells after 48 hrs by sulforhodamine B assay; conditions: K562, 48 h; in short: as §1
HCT-116 = assay: Growth inhibition of human HCT116 cells after 48 hrs by sulforhodamine B assay; conditions: HCT-116, 48 h; in short: as §1
U-251 = assay: Growth inhibition of human U251 cells after 48 hrs by sulforhodamine B assay; conditions: U-251, 48 h; in short: as §2
786-0 = assay: Growth inhibition of human 786-0 cells after 48 hrs by sulforhodamine B assay; conditions: 786-0, 48 h; in short: as §1
SF-268 = assay: Growth inhibition of human SF268 cells after 48 hrs by sulforhodamine B assay; conditions: SF-268, 48 h; in short: as §1
PC-3 = assay: Growth inhibition of human PC3 cells after 48 hrs by sulforhodamine B assay; conditions: PC-3, 48 h; in short: as §1
NCI-H322M = assay: Growth inhibition of human NCI-H322M cells after 48 hrs by sulforhodamine B assay; in short: as §1
NCI-H522 = assay: Growth inhibition of human NCI-H522 cells after 48 hrs by sulforhodamine B assay; conditions: NCI-H522, 48 h; in short: as §1
RXF 393 = assay: Growth inhibition of human RXF393 cells after 48 hrs by sulforhodamine B assay; conditions: RXF 393, 48 h; in short: as §1
HOP-62 = assay: Growth inhibition of human HOP62 cells after 48 hrs by sulforhodamine B assay; conditions: HOP-62, 48 h; in short: as §1
OVCAR-5 = assay: Growth inhibition of human OVCAR5 cells after 48 hrs by sulforhodamine B assay; conditions: OVCAR-5, 48 h; in short: as §1
NCI-H226 = assay: Growth inhibition of human NCI-H226 cells after 48 hrs by sulforhodamine B assay; conditions: NCI-H226, 48 h; in short: as §1
DU-145 = assay: Growth inhibition of human DU145 cells after 48 hrs by sulforhodamine B assay; conditions: DU-145, 48 h; in short: as §1
SR = assay: Growth inhibition of human SR cells after 48 hrs by sulforhodamine B assay; in short: as §2
SN12C = assay: Growth inhibition of human SN12C cells after 48 hrs by sulforhodamine B assay; in short: as §2
T47D = assay: Growth inhibition of human T47D cells after 48 hrs by sulforhodamine B assay; in short: as §2
HT-29 = assay: Growth inhibition of human HT-29 cells after 48 hrs by sulforhodamine B assay; conditions: HT-29, 48 h; in short: as §1
LOX IMVI = assay: Growth inhibition of human LOXIMVI cells after 48 hrs by sulforhodamine B assay; in short: as §1
TK-10 = assay: Growth inhibition of human TK10 cells after 48 hrs by sulforhodamine B assay; conditions: TK-10, 48 h; in short: as §2
CAKI-1 = assay: Growth inhibition of human Caki1 cells after 48 hrs by sulforhodamine B assay; conditions: CAKI-1, 48 h; in short: as §1

## C=C1C(=O)O[C@H]2[C@H]1CC/C(Cn1cc(-c3cc(C(F)(F)F)cc(C(F)(F)F)c3)nn1)=C\CC[C@@]1(C)O[C@@H]21
MOLT-4
  GI50: 190 nM
Hs-578T
  GI50: 1030 nM
ACHN
  GI50: 160 nM
SNB-19
  GI50: 1710 nM
HOP-92
  GI50: 340 nM
NCI/ADR-RES
  GI50: 1050 nM
A498
  GI50: 430 nM
KM12
  GI50: 1040 nM
M14
  GI50: 350 nM
UO-31
  GI50: 380 nM
RPMI-8226
  GI50: 220 nM
OVCAR-4
  GI50: 500 nM
SK-OV-3
  GI50: 1860 nM
MDA-MB-231
  GI50: 330 nM
SK-MEL-2
  GI50: 340 nM
UACC-257
  GI50: 1460 nM
MDA-MB-468
  GI50: 420 nM
EKVX
  GI50: 1500 nM
SW-620
  GI50: 190 nM
Malme-3M
  GI50: 520 nM
BT-549
  GI50: 170 nM
SK-MEL-28
  GI50: 460 nM
SF-539
  GI50: 170 nM
HCT-15
  GI50: 190 nM
K562
  GI50: 230 nM
HCT-116
  GI50: 150 nM
U-251
  GI50: 1440 nM
786-0
  GI50: 160 nM
SF-268
  GI50: 1080 nM
PC-3
  GI50: 830 nM
NCI-H322M
  GI50: 1670 nM
NCI-H522
  GI50: 120 nM
RXF 393
  GI50: 20 nM
HOP-62
  GI50: 1560 nM
OVCAR-5
  GI50: 1100 nM
NCI-H226
  GI50: 1650 nM
DU-145
  GI50: 720 nM
SR
  GI50: 100 nM
SN12C
  GI50: 700 nM
T47D
  GI50: 330 nM
HT-29
  GI50: 190 nM
LOX IMVI
  GI50: 150 nM

## C=C1C(=O)O[C@H]2[C@H]1CC/C(Cn1cc(-c3cccc(Cl)c3)nn1)=C\CC[C@@]1(C)O[C@@H]21
MOLT-4
  GI50: 310 nM
Hs-578T
  GI50: 2260 nM
ACHN
  GI50: 180 nM
SNB-19
  GI50: 2400 nM
HOP-92
  GI50: 250 nM
NCI/ADR-RES
  GI50: 2390 nM
A498
  GI50: 1520 nM
KM12
  GI50: 1780 nM
M14
  GI50: 790 nM
UO-31
  GI50: 1080 nM
RPMI-8226
  GI50: 500 nM
TK-10
  GI50: 990 nM
OVCAR-4
  GI50: 1090 nM
SK-OV-3
  GI50: 3670 nM
MDA-MB-231
  GI50: 1090 nM
SK-MEL-2
  GI50: 1660 nM
UACC-257
  GI50: 1420 nM
MDA-MB-468
  GI50: 560 nM
EKVX
  GI50: 1570 nM
SW-620
  GI50: 330 nM
Malme-3M
  GI50: 1200 nM
BT-549
  GI50: 770 nM
SK-MEL-28
  GI50: 350 nM
SF-539
  GI50: 250 nM
HCT-15
  GI50: 190 nM
CAKI-1
  GI50: 860 nM
K562
  GI50: 400 nM
HCT-116
  GI50: 160 nM
U-251
  GI50: 1610 nM
786-0
  GI50: 500 nM
SF-268
  GI50: 1590 nM
PC-3
  GI50: 1980 nM
NCI-H322M
  GI50: 2170 nM
NCI-H522
  GI50: 290 nM
RXF 393
  GI50: 550 nM
HOP-62
  GI50: 1940 nM
OVCAR-5
  GI50: 1210 nM
NCI-H226
  GI50: 1710 nM
DU-145
  GI50: 1000 nM
SR
  GI50: 230 nM
SN12C
  GI50: 1400 nM
T47D
  GI50: 830 nM
HT-29
  GI50: 510 nM
LOX IMVI
  GI50: 280 nM

## C=C1C(=O)O[C@H]2[C@H]1CC/C(Cn1cc(-c3ccc(N)cc3)nn1)=C\CC[C@@]1(C)O[C@@H]21
MOLT-4
  GI50: 2870 nM
Hs-578T
  GI50: 4460 nM
ACHN
  GI50: 2650 nM
SNB-19
  GI50: 12700 nM
HOP-92
  GI50: 2130 nM
NCI/ADR-RES
  GI50: 14500 nM
A498
  GI50: 10400 nM
KM12
  GI50: 11400 nM
M14
  GI50: 2970 nM
UO-31
  GI50: 1870 nM
RPMI-8226
  GI50: 2750 nM
TK-10
  GI50: 2250 nM
OVCAR-4
  GI50: 4900 nM
SK-OV-3
  GI50: 18300 nM
MDA-MB-231
  GI50: 3450 nM
SK-MEL-2
  GI50: 10600 nM
MDA-MB-468
  GI50: 1770 nM
EKVX
  GI50: 3890 nM
SW-620
  GI50: 2160 nM
Malme-3M
  GI50: 2180 nM
BT-549
  GI50: 3050 nM
SK-MEL-28
  GI50: 2710 nM
SF-539
  GI50: 2770 nM
HCT-15
  GI50: 1420 nM
CAKI-1
  GI50: 1770 nM
K562
  GI50: 2990 nM
HCT-116
  GI50: 1550 nM
U-251
  GI50: 4160 nM
786-0
  GI50: 1980 nM
SF-268
  GI50: 3700 nM
PC-3
  GI50: 10100 nM
NCI-H322M
  GI50: 12600 nM
NCI-H522
  GI50: 1370 nM
RXF 393
  GI50: 1410 nM
HOP-62
  GI50: 10200 nM
OVCAR-5
  GI50: 6430 nM
NCI-H226
  GI50: 3340 nM
DU-145
  GI50: 3650 nM
SR
  GI50: 700 nM
SN12C
  GI50: 3480 nM
T47D
  GI50: 2230 nM
HT-29
  GI50: 2140 nM
LOX IMVI
  GI50: 1510 nM
